Results from the EternaBench riboswitch data.

Key:
[1] = tested on: MS2 coat protein; test: apparent Kd, MS2 coat protein; higher = weaker binding; RNA-MaP array; tryptophan 2.4 mM where present
Outline: (§1)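 SNAP-549-labelled MS2 coat protein, doubled from 0.7 or 1.5 nM to 3 µM, was titrated over designs transcribed by stalled E. coli RNA polymerase on Illumina sequencing-chip clusters. Titrations were run without and then with constant ligand in 100 mM Tris-HCl pH 7.5, 80 mM KCl, 4 mM MgCl2, BSA, DTT, yeast tRNA and Tween-20. The apparent Kd is the median of filtered per-cluster fits to green signal normalised to red-channel RNA signal and control-cluster median Fmax.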

[2] = tested on: MS2 coat protein; test: apparent Kd, MS2 coat protein; higher = weaker binding; RNA-MaP array; theophylline 2 mM where present
Outline: as §1

[3] = designed as: ON switch for tryptophan, no ligand
[4] = ligand present: tryptophan, designed as: ON switch for tryptophan
[5] = designed as: OFF switch for tryptophan, no ligand
[6] = ligand present: tryptophan, designed as: OFF switch for tryptophan
[7] = designed as: OFF switch for theophylline, no ligand
[8] = ligand present: theophylline, designed as: OFF switch for theophylline
[9] = designed as: ON switch for theophylline, no ligand
[10] = ligand present: theophylline, designed as: ON switch for theophylline

ACAUGAGGAUCACCCAUGUGUGUAAAUCCUCGAGGACCGGUACGGCCGCCACUCGAACGAGUGUAAGUUGAAUGUAACAUUCAAC
apparent Kd [1, 3]: 85.5 nM
apparent Kd [1, 4]: 33.7 nM

GGGCGCGUGGACCGGCGUGCUCCGCUCCGUCGAGGACCGGUACGGCCGCCACUCGACAUGAGGAUCACCCAUGUGUGAGCUCGCG
apparent Kd [1, 5]: 55.2 nM
apparent Kd [1, 6]: 281 nM

UACAUGAGGAUCACCCAUGUCCCAUGUGAACGAGGACCGGUACGGCCGCCACUCGAAUAAGGCGGCACAUGAGGAUCACCCACAU
apparent Kd [1, 3]: 284 nM
apparent Kd [1, 4]: 712 nM

AUAACAUGAGGAUCACCCAUGUAUUGGUUACGAGGACCGGUACGGCCGCCACUCGUAUUAUAGUGGUAUUUUGUUUAUAUGAUAA
apparent Kd [1, 3]: 12.6 nM
apparent Kd [1, 4]: 14.1 nM

AGCAACAAGUCGGCCGCCACUCAUAUUACAUGAGGAUCACCCAUGUUUACAUCAAGGUCAUAAUAGAGGACCGGGACAGUUGCAU
apparent Kd [1, 3]: 34.1 nM
apparent Kd [1, 4]: 23.7 nM

ACAUGAGGAUCACCCAUGUGCAUCACCCGACGAGGACCGGUACGGCCGCCACUCGGGUAUAUAUUUACAUCGGGUGAUUUUACGU
apparent Kd [1, 3]: 22.8 nM
apparent Kd [1, 4]: 21 nM

GAUUAAACAUGAGGAUCACCCAUGUAUAUACGAGGACCGGUACGGCCGCCACUCGUAAACGAGUAUCCUCGAAUAAACAUGAUAA
apparent Kd [1, 3]: 134 nM
apparent Kd [1, 4]: 42.7 nM

AUGCAGAGCACGGCCGCCACUCCAUGUAUACAUGAGGAUCACCCAUGUAAUUUGUAUUUUUUAUAGAGGACCGGGUGAAAUGCAA
apparent Kd [1, 3]: 34.3 nM
apparent Kd [1, 4]: 18.2 nM

UGUCAGCGAAAGUUGACAUGCAGUGCCGGUCGAGGACCGGUACGGCCGCCACUCGAUCUCUCGUACAUGAGGAUCACCCAUGUCG
apparent Kd [1, 3]: 13.4 nM
apparent Kd [1, 4]: 13.8 nM

UAUCGUCAGACGGCCGCCACUAGAACAUGAGGAUCACCCAUGUACCCGGUCCAUUCCUCAUUAACUAGGACCGGGUCUGACGAAU
apparent Kd [1, 5]: 125 nM
apparent Kd [1, 6]: 30.2 nM

CACGAAAGAUCGGCCGCCACUAUUUGAUGUGUUCUUUCACAUGAGGAUCACCCAUGUUCUUUCUUUAGGACCGGGAUUGAGCGUG
apparent Kd [1, 5]: 99.4 nM
apparent Kd [1, 6]: 49.5 nM

UUCUUUGACGAUCUGGGUUUACCAGAUCGACGAGGACCGGUACGGCCGCCACUCGUGUUUUCUUUACAUGAGGAUCACCCAUGUU
apparent Kd [1, 3]: 16.4 nM
apparent Kd [1, 4]: 15.6 nM

AUAAGCUGUACCGGAAUAUCCUCAUGUAUACGAGGACCGGUACGGCCGCCACUCGAUAACAUGAGGAUCACCCAUGUAAUAAUAA
apparent Kd [1, 5]: 11.2 nM
apparent Kd [1, 6]: 11.2 nM

UGUAGUACCAGACAUGAGGAUCACCCAUGUCGAGGACCGGUACGGCCGCCACUCGGCAGUUUGCGUCCUCAGGUACUCCGGGUAA
apparent Kd [1, 5]: 13 nM
apparent Kd [1, 6]: 15 nM

AAUGUAUGGCACAUGAGGAUCACCCAUGUGCGAGGACCGGUACGGCCGCCACUCGGUCCUGGGAUCUUACCACUAUACAUUAAUG
apparent Kd [1, 5]: 10 nM
apparent Kd [1, 6]: 13.1 nM

UUAUAAGUACCGGUCCUCAGAUCCUCAUGACGAGGACCGGUACGGCCGCCACUCGAAACAUGAGGAUCACCCAUGUAAUAAUAAU
apparent Kd [1, 5]: 24.2 nM
apparent Kd [1, 6]: 21.5 nM

AGCCACUCGAGUGAUCCUCACGAGUGGCUACGAGGACCGGUACGGCCGCCACUCGAAUUAACAUGAGGAUCACCCAUGUAAUAAU
apparent Kd [1, 3]: 152 nM
apparent Kd [1, 4]: 39.6 nM

AGUACAUGAGGAUCACCCAUGUGCCGGUAACGAGGACCGGUACGGCCGCCACUCGAUGUACCUCAAUUUGAUUGAGAUAAGAAAA
apparent Kd [1, 3]: 41 nM
apparent Kd [1, 4]: 17.4 nM

AGAUGAGUCACGGCCGCCACUCACUUCAGGUUCACCCUUGGUUAACAUGAGGAUCACCCAUGUGGGAGGACCGGGUGAUGAGCAU
apparent Kd [1, 5]: 16.2 nM
apparent Kd [1, 6]: 12.8 nM

AUAUAUACAUGAGGAUCACCCAUGUUAUUACGAGGACCGGUACGGCCGCCACUCGAUAGAGUAGAAGUAAAUUUUAAUUCAUGUA
apparent Kd [1, 3]: 14.5 nM
apparent Kd [1, 4]: 13 nM

GAGUAGAAGACGGCCGCCACUAAACAUGAGGAUCACCCAUGUCGUGAUCCGUUACCUAGAGUAGAUAGGACCGGGUCAUAUAGUC
apparent Kd [1, 5]: 30.4 nM
apparent Kd [1, 6]: 30.9 nM

UACUUGCUGACGGCCGCCACUAGAACAUGAGGAUCACCCAUGUACCCGGUCCUAAUCCUCAUGACUAGGACCGGGUCAGCAAGAU
apparent Kd [1, 5]: 22.4 nM
apparent Kd [1, 6]: 21.5 nM

AAGCUUCGCAUAGGAAAACUAUGUGAAGCUCGAGGACCGGUACGGCCGCCACUCGUCCUCAACAUGAGGAUCACCCAUGUAAUAA
apparent Kd [1, 5]: 22.5 nM
apparent Kd [1, 6]: 28.2 nM

AGAGCAUUGACGGCCGCCACUCAUGUCACAUGAGGAUCACCCAUGUGAUGGGUGAUCGCCCGGUUGAGGACCGGGUCAAUGCUCA
apparent Kd [1, 3]: 43 nM
apparent Kd [1, 4]: 28.5 nM

GAUAUGGAAACAUGUCAGAUCCUUACCGGUCGAGGACCGGUACGGCCGCCACUCGAAAAUAAUAAACAUGAGGAUCACCCAUGUA
apparent Kd [1, 5]: 14.4 nM
apparent Kd [1, 6]: 32 nM

GAUCGACAAAACGUCUAGGAAAACUAGACGCGAGGACCGGUACGGCCGCCACUCGUCCUCACAUGAGGAUCACCCAUGUACGAUC
apparent Kd [1, 5]: 31.5 nM
apparent Kd [1, 6]: 177 nM

CUACAUUUGUAGAAACCGGUCAACAUUAUUCGAGGACCGGUACGGCCGCCACUCGUAUAUUUUAAUACAUGAGGAUCACCCAUGU
apparent Kd [1, 3]: 11.6 nM
apparent Kd [1, 4]: 12.1 nM

UAUCGUCAGACGGCCGCCACUAGAACAUGAGGAUCACCCAUGUACGGCCGCCCGGUAUGGGUGUCUAGGACCGGGUCUGACGAAU
apparent Kd [1, 5]: 30.4 nM
apparent Kd [1, 6]: 39 nM

AAUGUGAAGGCGGCCGCCACUGAUAAUAGACAUGAGGAUCACCCAUGUAUAAAUCCUCAAUAAGACAGGACCGGGCCAACUACGU
apparent Kd [1, 5]: 105 nM
apparent Kd [1, 6]: 125 nM

GGAGUCGUCACGGCCGCCACUGCGGUGGUGUGACAUGAGGAUCACCCAUGUUGUCAUGCGGCCCUUAGGACCGGGUGUCGGUUCC
apparent Kd [1, 5]: 51.5 nM
apparent Kd [1, 6]: 59.1 nM

UCCUGCAGAGCGGCCGCCACUGUAUUGCGUGAGGAUGACCCAACAUGAGGAUCACCCAUGUUGUUUAGGACCGGGCUUGCCACGA
apparent Kd [1, 5]: 14.2 nM
apparent Kd [1, 6]: 15.5 nM

GAGGAAACUCACAUGAGGAUCACCCAUGUACGAGGACCGGUACGGCCGCCACUCGAAACCAUGGGCGGUUGUACAUGGAAACAUG
apparent Kd [1, 5]: 24.8 nM
apparent Kd [1, 6]: 74.8 nM

UGGAGUAGGACGGCCGCCACUAUACAAUGUGUAUACAUGAGGAUCACCCAUGUAAUCCUCGGAGAUAGGACCGGGUCAAGUUGUG
apparent Kd [1, 5]: 53.6 nM
apparent Kd [1, 6]: 50.5 nM

UAUUUUGUGAUGGAUACCAGCAGAGAAAACGUUUAUCCUAACAUGAGGAUCACCCAUGUAUGCCCUUGGCAGCUGUUGUGGGAUA
apparent Kd [2, 7]: 30.8 nM
apparent Kd [2, 8]: 36.1 nM

GCCGCGGCCGCGAUACACAUGGGUAUGUAACGAGGACCGGUACGGCCGCCACUCGAGAUAAUGUACAUGAGGAUCACCCAUGUAC
apparent Kd [1, 5]: 11.5 nM
apparent Kd [1, 6]: 13.3 nM

ACACAUGAGGAUCACCCAUGUCCAAUAGAUACCAGUGAUACAGUGCACCCUUGGCAGCUGUUACUGAGUAAUGGUUCCCUCGGAA
apparent Kd [2, 9]: 36.6 nM
apparent Kd [2, 10]: 46 nM

ACAUGAGGAUCACCCAUGUCACGGCACGAUACCAGCUGAUGCGGUGGCCCUUGGCAGCGUGACGUUUGGUCCCGCGGAUGACGGG
apparent Kd [2, 9]: 40.8 nM
apparent Kd [2, 10]: 16.8 nM

UCGUGUGUUUCGGAUACCAGUGAAAUCGAUACAUGAGGAUCACCCAUGUGAGAGGAUGUACACCCUUGGCAGCUGGCUGUAGCGG
apparent Kd [2, 9]: 47.9 nM
apparent Kd [2, 10]: 39.7 nM

AAGCUGCCAAGAAGGUGAUCCAAAUGUGAUACCAGCUAGGAAACUAGCCCUUGGCAGCACAUGAGGAUCACCCAUGUAAUAAUAA
apparent Kd [2, 7]: 60.8 nM
apparent Kd [2, 8]: 182 nM

GCUGUAAGUGCAGAUACCAGCAUGUUAUAUUUCUAAUGACAUGAGGAUCACCCAUGUAAAUGCCCUUGGCAGCUGCACUUACAGC
apparent Kd [2, 9]: 18.9 nM
apparent Kd [2, 10]: 18.8 nM

UGUUUGGUGCGCGAGUGUUGGAUAAUUGAUACCAGUGUAGAAGAGCGCCCUUGGCAGCGAAUCCUAACAUGAGGAUCACCCAUGU
apparent Kd [2, 9]: 40 nM
apparent Kd [2, 10]: 57.3 nM

AUUUACAUGGUCAUAUAUAUAUCGUCAGAUACCAGACUAGAUAUUGUCCCUUGGCAGCUGUUACAUGAGGAUCACCCAUGUUAUA
apparent Kd [2, 7]: 230 nM
apparent Kd [2, 8]: 131 nM

AAACAUUGCUGCGAUACCAGACAUGAGGAUCACCCAUGUACCAAGGUAAGAAAAUAACAUGUCCCUUGGCAGCGCAGCAAUGAAA
apparent Kd [2, 7]: 16.4 nM
apparent Kd [2, 8]: 418 nM

UUAGAUAUGACAGAUACCAGCGUGUUGUAGAACAUGAGGAUCACCCAUGUAGUGAUCGUGCGCCCUUGGCAGCUGGUAUGUUUGG
apparent Kd [2, 9]: 280 nM
apparent Kd [2, 10]: 881 nM

AAACGUUGCUCAGAUACCAGACAUGAGGAUCACCCAUGUACCAAGGUAACCGAAAGGCAUGUCCCUUGGCAGCUGAGCAACGAAA
apparent Kd [2, 7]: 12.8 nM
apparent Kd [2, 8]: 262 nM

AAACGUUGCUGCGAUACCAGACAUGAGGAUCACCCAUGUACCAAGAAAACGUACAUAAAUGUCCCUUGGCAGCGCAGCAACGAAA
apparent Kd [2, 7]: 582 nM
apparent Kd [2, 8]: 1110 nM

GACCUUGCGGGCGCCCGCAAGGUCGCGGAUACCAGCGAGGUCCAUCGCCCUUGGCAGCCGAACAUGAGGAUCACCCAUGUCGGUU
apparent Kd [2, 9]: 10.9 nM
apparent Kd [2, 10]: 11.8 nM

GAUGAACUAUAUGAUACCAGACAACAUGAGGAUCACCCAUGUGAAAGUCGUCCUCUGCCUGUCCCUUGGCAGCGUAUAGUUUAUC
apparent Kd [2, 7]: 50.4 nM
apparent Kd [2, 8]: 168 nM

AAGGUGAUCCUCGAUACCAGCUCAACAUGAGGAUCACCCAUGUAAGCCUGGAAACAGGCGAGCCCUUGGCAGCGAGUUACAUCAA
apparent Kd [2, 9]: 62.1 nM
apparent Kd [2, 10]: 17.8 nM

AGCUCAUAGAGUGAUACCAGACUACAUGAGGAUCACCCAUGUUUCUUUUGGUUAUCAUGUGUCCCUUGGCAGCACAAGAAGAGCA
apparent Kd [2, 7]: 13.4 nM
apparent Kd [2, 8]: 114 nM

GCACGACAUGAGGAUCACCCAUGUGCAGAUACCAGUAGGAUAUCCUACCCUUGGCAGCUGAGUGGAUCCGGAGGACCAUGGGUAA
apparent Kd [2, 9]: 38 nM
apparent Kd [2, 10]: 82.6 nM

UAUUUGGUGCGCGAGCGCUGGAUAAUUGAUACCAGUGAAGAAGAGCGCCCUUGGCAGCGAAUCCUAACAUGAGGAUCACCCAUGU
apparent Kd [2, 9]: 37 nM
apparent Kd [2, 10]: 42.1 nM
